From ChEMBL document CHEMBL1133100, “Design and synthesis of Cyclopenta[g]quinazoline-based antifolates as inhibitors of thymidylate synthase and potential antitumor agents(,)” (J Med Chem, 2000)

What was measured:
Thymidylate synthase [1] = target: T1, Thymidylate synthase (Mus musculus, UniProt P07607); experiment: Binding affinity against thymidylate synthase from L1210 mouse leukemia cells; assay type: cell-based; conditions: read-out: Ki app
Summary of the method: (§1)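 Enzyme source was partially purified thymidylate synthase from L1210 mouse leukemia cells that overproduce TS through TS gene amplification. Apparent Ki was determined alongside the control CB3717 in each experiment. The test Kiapp/CB3717 Kiapp ratio was multiplied by the mean CB3717 Kiapp across experiments to allow comparison between experiments.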

L1210 [2] = experiment: Compound was tested for the inhibition of L1210 cell growth in mouse.; assay type: functional, cell-based
L1210 [3] = experiment: Compound was tested for the inhibition of L1210: 1565 cell growth in mouse.; assay type: functional, cell-based
L1210 [4] = experiment: Compound was tested for the inhibition of L1210: 1565 cell growth in mouse; value given as 3.6, 2.7; assay type: functional, cell-based
Thymidylate synthase [5] = target: T1, Thymidylate synthase; experiment: Compound was tested for the binding affinity against thymidylate synthase from L1210 mouse leukemia cells; value given as 0.9, 2.0; assay type: cell-based; conditions: read-out: Ki app; summary of the method: as §1
L1210 [6] = experiment: Compound was tested for the inhibition of L1210 cell growth in mouse; value given as 7.2, 7.2; assay type: functional, cell-based
L1210 [7] = experiment: Compound was tested for the inhibition of L1210: 1565 cell growth in mouse; value given as 3.9, 3.0; assay type: functional, cell-based
Thymidylate synthase [8] = target: T1, Thymidylate synthase; experiment: Compound was tested for the binding affinity against thymidylate synthase from L1210 mouse leukemia cells; value given as 2.4,1.8; assay type: cell-based; conditions: read-out: Ki app; summary of the method: as §1
L1210 [9] = experiment: Compound was tested for the inhibition of L1210:1565 cell growth in mouse; value given as 3.5,4.1; assay type: functional, cell-based
L1210 [10] = experiment: Compound was tested for the inhibition of L1210 cell growth in mouse; value given as 1.7,2.0; assay type: functional, cell-based
L1210 [11] = experiment: Compound was tested for the inhibition of L1210: 1565 cell growth in mouse; value given as 1.2, 1.6; assay type: functional, cell-based
L1210 [12] = experiment: Compound was tested for the inhibition of L1210: 1565 cell growth in mouse; value given as 8.2, 7.8; assay type: functional, cell-based
L1210 [13] = experiment: Compound was tested for the inhibition of L1210: 1565 cell growth in mouse; Value given as 1.3,0.84; assay type: functional, cell-based
L1210 [14] = experiment: Compound was tested for the inhibition of L1210 cell growth in mouse; Value was given as 2.3,1.8.; assay type: functional, cell-based

T1 sequence (P07607 whole entry): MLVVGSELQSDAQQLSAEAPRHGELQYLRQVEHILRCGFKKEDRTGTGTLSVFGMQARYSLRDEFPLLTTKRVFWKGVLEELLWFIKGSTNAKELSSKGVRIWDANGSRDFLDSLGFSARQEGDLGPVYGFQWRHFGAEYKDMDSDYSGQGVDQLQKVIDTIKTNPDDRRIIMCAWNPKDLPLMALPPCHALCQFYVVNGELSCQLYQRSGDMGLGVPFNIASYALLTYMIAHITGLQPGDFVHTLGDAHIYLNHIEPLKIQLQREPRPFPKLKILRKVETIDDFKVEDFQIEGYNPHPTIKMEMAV

| Structure (SMILES) | Ki (Thymidylate synthase [1]) [nM] | IC50 (L1210 [2]) [nM] | IC50 (L1210 [3]) [nM] | also measured |
| --- | --- | --- | --- | --- |
| C#CCN(c1ccc(C(=O)N[C@@H](CCC(=O)N[C@H](CCC(=O)O)C(=O)O)C(=O)O)cc1)C1CCc2cc3nc(C)nc(O)c3cc21 (some centres not stated) | 0.42 | 300 | 2200 |  |
| C#CCN(c1ccc(C(=O)N[C@@H](CCC(=O)N[C@H](CCC(=O)O)c2nnn[nH]2)C(=O)O)cc1)C1CCc2cc3nc(C)[nH]c(=O)c3cc21 (some centres not stated) | 0.2 | 1500 | 1300 |  |
| C#CCN(c1ccc(C(=O)N[C@@H](CCC(=O)N[C@H](CCC)c2nnn[nH]2)C(=O)O)cc1)C1CCc2cc3nc(C)[nH]c(=O)c3cc21 (some centres not stated) | 2.6 | 440 |  | IC50 (L1210 [4]): 3600 nM |
| C#CCN(c1ccc(C(=O)N[C@@H](CCc2nnnn2CCCC(=O)O)C(=O)O)cc1)C1CCc2cc3nc(C)nc(O)c3cc21 (some centres not stated) |  | 2700 | 2300 | Ki (Thymidylate synthase [5]): 2 nM |
| C#CCN(c1ccc(C(=O)N[C@@H](CCC(=O)N[C@@H](CCc2nnnn2CC(=O)O)C(=O)O)C(=O)O)cc1)C1CCc2cc3nc(C)nc(O)c3cc21 (some centres not stated) | 0.26 |  |  | IC50 (L1210 [6]): 7200 nM; IC50 (L1210 [7]): 3900 nM |
| C#CCN(Cc1cc2c(O)nc(C)nc2cc1C)c1ccc(C(=O)N[C@@H](CCC(=O)N[C@H](CCC(=O)O)C(=O)O)C(=O)O)cc1 | 2 | 220 | 14000 |  |
| C#CCN(c1ccc(C(=O)N[C@@H](CCc2nnnn2CC(=O)O)C(=O)O)cc1)C1CCc2cc3nc(C)nc(O)c3cc21 (some centres not stated) |  |  |  | Ki (Thymidylate synthase [8]): 2.4 nM; IC50 (L1210 [9]): 4100 nM; IC50 (L1210 [10]): 2000 nM |
| C#CCN(c1ccc(C(=O)N[C@@H](CCc2nnnn2CC(=O)N[C@H](C)C(=O)O)C(=O)O)cc1)C1CCc2cc3nc(C)nc(O)c3cc21 (some centres not stated) | 2.2 | 19000 | 13000 |  |
| C#CCN(c1ccc(C(=O)N[C@@H](CCC(=O)N[C@H](C)c2nnn[nH]2)C(=O)O)cc1)C1CCc2cc3nc(C)[nH]c(=O)c3cc21 (some centres not stated) | 2.2 | 640 |  | IC50 (L1210 [11]): 1600 nM |
| C#CCN(c1ccc(C(=O)N[C@@H](CCC(=O)N[C@H](C)C(=O)NS(=O)(=O)c2ccccc2)C(=O)O)cc1)C1CCc2cc3nc(C)nc(O)c3cc21 (some centres not stated) | 2.4 | 1900 |  | IC50 (L1210 [12]): 8200 nM |
| C#CCN(c1ccc(C(=O)N[C@@H](CCc2nnn(CC(=O)O)n2)C(=O)O)cc1)C1CCc2cc3nc(C)nc(O)c3cc21 (some centres not stated) | 1.7 | 180 |  | IC50 (L1210 [13]): 1300 nM |
| C#CCN(c1ccc(C(=O)N[C@@H](CCCS(=O)(=O)c2nnc[nH]2)C(=O)O)cc1)C1CCc2cc3nc(C)[nH]c(=O)c3cc21 (some centres not stated) | 0.78 | 490 | 680 |  |
| C#CCN(c1ccc(C(=O)N[C@@H](CCC(=O)N(C)[C@H](CCC(=O)O)C(=O)O)C(=O)O)cc1)C1CCc2cc3nc(C)nc(O)c3cc21 (some centres not stated) | 0.78 |  | 4400 | IC50 (L1210 [14]): 2300 nM |
| C#CCN(c1ccc(C(=O)N[C@@H](CCC(=O)N[C@H](C)C(=O)O)C(=O)O)cc1)C1CCc2cc3nc(C)nc(O)c3cc21 (some centres not stated) | 1.1 | 420 | 1400 |  |
